In ChEMBL document CHEMBL1157575, “Antitumor agents. 272. Structure-activity relationships and in vivo selective anti-breast cancer activity of novel neo-tanshinlactone analogues” (J Med Chem, 2010):
Converted amounts (≈) assume the structure as drawn.

Tests used:
Type in all cases: functional
ZR-75-1 [1] = experiment: Antitumor activity against human ZR-75-1 cells xenografted in athymic nude mouse SCID assessed as mean time to end point at 20 mg/kg, ip administered in Q4D X 5 schedule; settings: route intraperitoneal
Method in brief: (§1)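 Female SCID mice, 5 weeks old, 20-24 g, implanted s.c. in the right flank with 1 × 10^7 ZR-75-1 cells in PBS. Tumors were caliper-measured, with volume = w² × l/2. Dosing was i.p. in vehicle (4% benzyl alcohol/6% cremophor/90% D5W); vehicle controls were given qod to end. TTE is the mean time to endpoint. %TGD = (T−C)/C × 100. Logrank test, P ≤ 0.05.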

ZR-75-1 [2] = experiment: Antitumor activity against human ZR-75-1 cells xenografted in athymic nude mouse SCID assessed as tumor growth delay at 20 mg/kg, ip administered in Q4D X 5 schedule; settings: route intraperitoneal; method in brief: as §1
MCF7 = experiment: Growth inhibition of human MCF7 cells after 72 hrs by SRB assay; settings: MCF7, 72 h, read-out: ED50 (the source's name)
Method in brief: (§2)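 SRB assay. Cells were grown in RPMI-1640 with 10% FBS at 37 °C and 5% CO2, then seeded in 96-well plates. Compound was added from DMSO stock, followed by 72 h incubation. Cells were fixed with 10% TCA, stained with 0.4% SRB, solubilized in 10 mM Tris base, and read at 515 nm. ED50 is the concentration giving 50% reduction of net protein increase versus control; mean of at least three independent determinations.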

SK-BR-3 = experiment: Growth inhibition of human SK-BR-3 cells after 72 hrs by SRB assay; settings: SK-BR-3, 72 h, read-out: ED50 (the source's name); method in brief: as §2
ZR-75-1 [3] = experiment: Growth inhibition of human ZR-75-1 cells after 72 hrs by SRB assay; settings: ZR-75-1, 72 h, read-out: ED50 (the source's name); method in brief: as §2
MDA-MB-231 = experiment: Growth inhibition of human MDA-MB-231 cells after 72 hrs by SRB assay; settings: MDA-MB-231, 72 h, read-out: ED50 (the source's name); method in brief: as §2
A549 = experiment: Cytotoxicity against human A549 cells after 72 hrs by SRB assay; settings: A549, 72 h, read-out: ED50 (the source's name)
DU-145 = experiment: Cytotoxicity against human DU145 cells after 72 hrs by SRB assay; settings: DU-145, 72 h, read-out: ED50 (the source's name)
KB = experiment: Cytotoxicity against human KB cells after 72 hrs by SRB assay; settings: read-out: ED50 (the source's name); method in brief: as §2
[4] = Cytotoxicity against human KBVIN cells after 72 hrs by SRB assay; settings: read-out: ED50 (the source's name); method in brief: as §2
ZR-75-1 [5] = experiment: Selectivity for ED50 for human ZR-75-1 to ED50 for human SK-BR-3
Method in brief: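 SRB growth assay: ZR-75-1 and SK-BR-3 cells in RPMI-1640 with 10% FBS at 37 °C under 5% CO2, seeded in 96-well plates, compound added from DMSO stock, 72 h exposure, TCA fixation, SRB staining, absorbance at 515 nm. ED50 is 50% reduction of net protein increase, averaged from ≥3 independent runs; ratio of ZR-75-1 to SK-BR-3 ED50.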

| Structure (SMILES) | EC50 (MCF7) | EC50 (SK-BR-3) | EC50 (ZR-75-1 [3]) | EC50 (MDA-MB-231) | also measured |
| --- | --- | --- | --- | --- | --- |
| CC(=O)O[C@H]1C(=O)[C@@]2(C)[C@H]([C@H](OC(=O)c3ccccc3)[C@]3(O)C[C@H](OC(=O)[C@H](O)[C@@H](NC(=O)c4ccccc4)c4ccccc4)C(C)=C1C3(C)C)[C@]1(OC(C)=O)CO[C@@H]1C[C@@H]2O [PACLITAXEL] | – | – | – | – | Activity (ZR-75-1 [1]): 35 days; Activity (ZR-75-1 [2]): 132% |
| CCc1cccc2c1ccc1c3oc(C)c(C)c3c(=O)oc21 | 8 mg/L (≈ 27.4 µM) | 9.8 mg/L (≈ 33.5 µM) | – | – | – |
| Cc1ccc2c(=O)oc3c4ccccc4ccc3c2c1 | – | > 20 mg/L | – | – | – |
| CCOc1cccc2c1ccc1c3occ(C)c3c(=O)oc21 | > 20 mg/L | 2.5 mg/L (≈ 8.49 µM) | 1.9 mg/L (≈ 6.46 µM) | 9.8 mg/L (≈ 33.3 µM) | EC50 (A549): 3.5 mg/L (≈ 11.9 µM); EC50 (DU-145): 4.7 mg/L (≈ 16 µM); EC50 (KB): 3.7 mg/L (≈ 12.6 µM); EC50 [4]: 5.3 mg/L (≈ 18 µM) |
| CCc1cccc2c1ccc1c3c(c(=O)oc12)C(C)CO3 (stereo not drawn) | – | 5.1 mg/L (≈ 18.2 µM) | – | – | – |
| CCc1cccc2c1ccc1c3occ(-c4ccc(OC)cc4)c3c(=O)oc21 | > 20 mg/L | > 20 mg/L | – | – | – |
| CCc1cccc2c1ccc1c3oc(C)cc3c(=O)oc21 | > 20 mg/L | 2.1 mg/L (≈ 7.55 µM) | 2.2 mg/L (≈ 7.9 µM) | 9.6 mg/L (≈ 34.5 µM) | EC50 (A549): 12 mg/L (≈ 43.1 µM); EC50 (KB): 14 mg/L (≈ 50.3 µM); EC50 [4]: 13 mg/L (≈ 46.7 µM) |
| CC(=O)Oc1cccc2c1ccc1c3occ(C)c3c(=O)oc21 | 6 mg/L (≈ 19.5 µM) | 5.7 mg/L (≈ 18.5 µM) | – | – | – |
| CC1COc2c1c(=O)oc1c2ccc2ccccc21 (stereo not drawn) | – | 14 mg/L (≈ 55.5 µM) | – | – | – |
| Cc1coc2c1c(=O)sc1c3ccccc3ccc21 | > 20 mg/L | 12 mg/L (≈ 45.1 µM) | – | – | – |
| Cc1oc2c(c1C)c(=O)oc1c3ccccc3ccc21 | > 20 mg/L | 6.9 mg/L (≈ 26.1 µM) | – | – | – |
| Cc1coc2c1c(=O)oc1c3cccc(C(C)C)c3ccc21 | 1.4 mg/L (≈ 4.79 µM) | 2 mg/L (≈ 6.84 µM) | 0.2 mg/L (≈ 0.684 µM) | > 10 mg/L | EC50 (KB): 11 mg/L (≈ 37.6 µM); EC50 [4]: 7.3 mg/L (≈ 25 µM); Ratio ED50 (ZR-75-1 [5]): 10 |
| CCc1coc2c1c(=O)oc1c3ccccc3ccc21 | 2.5 mg/L (≈ 9.46 µM) | 1.8 mg/L (≈ 6.81 µM) | 2.3 mg/L (≈ 8.7 µM) | > 10 mg/L | EC50 (A549): 8.2 mg/L (≈ 31 µM); EC50 (DU-145): 8.7 mg/L (≈ 32.9 µM); EC50 (KB): 7.5 mg/L (≈ 28.4 µM); EC50 [4]: 6.6 mg/L (≈ 25 µM) |
| CCc1cccc2c1ccc1c3occ(C)c3/c(=N/O)oc21 | > 20 mg/L | 19 mg/L (≈ 64.8 µM) | – | – | – |
| Cc1coc2c1c(=O)oc1c3cccc(OCCN(C)C)c3ccc21 | 5 mg/L (≈ 14.8 µM) | 5.8 mg/L (≈ 17.2 µM) | – | – | – |
| Cc1cccc2c1ccc1c3occ(C)c3c(=O)oc21 | 0.6 mg/L (≈ 2.27 µM) | 0.2 mg/L (≈ 0.757 µM) | 0.3 mg/L (≈ 1.14 µM) | 10 mg/L (≈ 37.8 µM) | – |
